According to ChEMBL document CHEMBL2086239, “Synthesis and biological evaluation of combretastatin-amidobenzothiazole conjugates as potential anticancer agents” (Eur J Med Chem, 2012):
Calls of active or inactive are those of the source. The rule behind the calls is not given here.

Key:
Format in all cases: functional
[1] = tested on: A549; assay: Cytotoxicity against human A549 cells assessed as inhibition of cell growth at 10 uM after 48 hrs by SRB assay relative to control; conditions: A549, 48 h, read-out: GI
Procedure, shortened: (§1)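 SRB protein assay in DMEM with 10% FBS at 37 °C, 5% CO2, 100% relative humidity. Cells seeded in 96-well plates, incubated 24 h, then exposed to drug at 10 µM for 48 h and processed per standard protocol. Absorbance read at 560 nm; growth percentage calculated for test wells relative to control wells.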

[2] = tested on: COLO 205; assay: Cytotoxicity against human COLO205 cells after 48 hrs assessed as inhibition of cell growth at 10 uM after 48 hrs by SRB assay relative to control; conditions: COLO 205, 48 h, read-out: GI; procedure, shortened: as §1
[3] = tested on: THP-1; assay: Cytotoxicity against human THP1 cells after 48 hrs assessed as inhibition of cell growth at 10 uM after 48 hrs by SRB assay relative to control; conditions: THP-1, 48 h, read-out: GI; procedure, shortened: as §1
[4] = tested on: MCF7; assay: Cytotoxicity against human MCF7 cells after 48 hrs assessed as inhibition of cell growth at 10 uM after 48 hrs by SRB assay relative to control; conditions: MCF7, 48 h, read-out: GI; procedure, shortened: as §1
[5] = tested on: HEp-2; assay: Cytotoxicity against human Hep2 cells after 48 hrs assessed as inhibition of cell growth at 10 uM after 48 hrs by SRB assay relative to control; conditions: HEp-2, 48 h, read-out: GI; procedure, shortened: as §1
[6] = tested on: CCRF-CEM; assay: Growth inhibition of human CCRF-CEM cells after 48 hrs by SRB assay
Procedure, shortened: (§2)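 NCI 60-cell-line screen: after preliminary screening, tested at five dose concentrations on 59 human tumour lines covering leukemia, lung, colon, CNS, melanoma, ovarian, renal, prostate and breast.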

[7] = tested on: MOLT-4; assay: Growth inhibition of human MOLT4 cells after 48 hrs by SRB assay; conditions: MOLT-4, 48 h; procedure, shortened: as §2
[8] = tested on: SR; assay: Growth inhibition of human SR cells after 48 hrs by SRB assay
Procedure, shortened: (§3)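 NCI 60-cell-line panel, five-dose testing after preliminary screen; sulforhodamine B protein assay in DMEM with 10% FBS, 37 °C, 5% CO2, 100% humidity. Cells seeded and incubated 24 h before compound addition, then exposed 48 h. Absorbance read at 560 nm; growth percentage relative to control wells; GI50 taken as concentration giving 50% growth inhibition.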

[9] = tested on: A549; assay: Growth inhibition of human A549 cells after 48 hrs by SRB assay; conditions: A549, 48 h; procedure, shortened: as §2
[10] = tested on: HOP-62; assay: Growth inhibition of human HOP62 cells after 48 hrs by SRB assay; conditions: HOP-62, 48 h; procedure, shortened: as §2
[11] = tested on: HOP-92; assay: Growth inhibition of human HOP92 cells after 48 hrs by SRB assay; conditions: HOP-92, 48 h; procedure, shortened: as §2
[12] = tested on: NCI-H226; assay: Growth inhibition of human NCI-H226 cells after 48 hrs by SRB assay; conditions: NCI-H226, 48 h; procedure, shortened: as §2
[13] = tested on: NCI-H23; assay: Growth inhibition of human NCI-H23 cells after 48 hrs by SRB assay; conditions: NCI-H23, 48 h; procedure, shortened: as §2
[14] = tested on: NCI-H322M; assay: Growth inhibition of human NCI-H322M cells after 48 hrs by SRB assay; procedure, shortened: as §2
[15] = tested on: NCI-H460; assay: Growth inhibition of human NCI-H460 cells after 48 hrs by SRB assay; conditions: NCI-H460, 48 h; procedure, shortened: as §2
[16] = tested on: COLO 205; assay: Growth inhibition of human COLO205 cells after 48 hrs by SRB assay; conditions: COLO 205, 48 h; procedure, shortened: as §2
[17] = tested on: HCC 2998; assay: Growth inhibition of human HCC2998 cells after 48 hrs by SRB assay; procedure, shortened: as §2
[18] = tested on: HCT-15; assay: Growth inhibition of human HCT15 cells after 48 hrs by SRB assay; conditions: HCT-15, 48 h; procedure, shortened: as §2
[19] = tested on: HT-29; assay: Growth inhibition of human HT-29 cells after 48 hrs by SRB assay; procedure, shortened: as §2
[20] = tested on: SF-295; assay: Growth inhibition of human SF295 cells after 48 hrs by SRB assay; conditions: SF-295, 48 h; procedure, shortened: as §3
[21] = tested on: SNB-19; assay: Growth inhibition of human SNB19 cells after 48 hrs by SRB assay; procedure, shortened: as §3
[22] = tested on: U-251; assay: Growth inhibition of human U251cells after 48 hrs by SRB assay; conditions: U-251, 48 h; procedure, shortened: as §3
[23] = tested on: LOX IMVI; assay: Growth inhibition of human LOXIMVI cells after 48 hrs by SRB assay; procedure, shortened: as §2
[24] = tested on: MDA-MB-435; assay: Growth inhibition of human MDA-MB-435 cells after 48 hrs by SRB assay; conditions: MDA-MB-435, 48 h; procedure, shortened: as §2
[25] = tested on: SK-MEL-2; assay: Growth inhibition of human SK-MEL-2 cells after 48 hrs by SRB assay; conditions: SK-MEL-2, 48 h; procedure, shortened: as §3
[26] = tested on: SK-MEL-28; assay: Growth inhibition of human SK-MEL-28 cells after 48 hrs by SRB assay; procedure, shortened: as §3
[27] = tested on: SK-MEL-5; assay: Growth inhibition of human SK-MEL-5 cells after 48 hrs by SRB assay; conditions: SK-MEL-5, 48 h; procedure, shortened: as §3
[28] = tested on: IGROV-1; assay: Growth inhibition of human IGROV1 cells after 48 hrs by SRB assay; conditions: IGROV-1, 48 h; procedure, shortened: as §2
[29] = tested on: OVCAR-3; assay: Growth inhibition of human OVCAR3 cells after 48 hrs by SRB assay; conditions: OVCAR-3, 48 h; procedure, shortened: as §2
[30] = tested on: OVCAR-5; assay: Growth inhibition of human OVCAR5 cells after 48 hrs by SRB assay; procedure, shortened: as §2
[31] = tested on: OVCAR-4; assay: Growth inhibition of human OVCAR4 cells after 48 hrs by SRB assay; conditions: OVCAR-4, 48 h; procedure, shortened: as §2
[32] = tested on: 786-0; assay: Growth inhibition of human 786-0 cells after 48 hrs by SRB assay; procedure, shortened: as §2
[33] = tested on: A498; assay: Growth inhibition of human A498 cells after 48 hrs by SRB assay; conditions: A498, 48 h; procedure, shortened: as §2
[34] = tested on: ACHN; assay: Growth inhibition of human ACHN cells after 48 hrs by SRB assay; procedure, shortened: as §2
[35] = tested on: CAKI-1; assay: Growth inhibition of human Caki1 cells after 48 hrs by SRB assay; conditions: CAKI-1, 48 h; procedure, shortened: as §2
[36] = tested on: TK-10; assay: Growth inhibition of human TK10 cells after 48 hrs by SRB assay; conditions: TK-10, 48 h; procedure, shortened: as §3
[37] = tested on: PC-3; assay: Growth inhibition of human PC3 cells after 48 hrs by SRB assay; conditions: PC-3, 48 h; procedure, shortened: as §2
[38] = tested on: Hs-578T; assay: Growth inhibition of human Hs578T cells after 48 hrs by SRB assay; procedure, shortened: as §2
[39] = tested on: MCF7; assay: Cell cycle arrest in human MCF7 cells assessed as accumulation at G1 phase at 4 uM after 24 hrs by FACS analysis (reference value: 58.33%)
[40] = tested on: MCF7; assay: Cell cycle arrest in human MCF7 cells assessed as accumulation at S phase at 4 uM after 24 hrs by FACS analysis (reference value: 6.79%)
[41] = tested on: MCF7; assay: Cell cycle arrest in human MCF7 cells assessed as accumulation at G2/M phase at 4 uM after 24 hrs by FACS analysis (reference value: 34.88%)
[42] = tested on: SW-620; assay: Growth inhibition of human SW620 cells after 48 hrs by SRB assay; procedure, shortened: as §3

Compound: COc1ccc(/C=C\c2cc(OC)c(OC)c(OC)c2)cc1OCC(=O)Nc1nc2ccc(OC(F)(F)F)cc2s1
- inhibition of growth at 10 µM [1]: 40%
- inhibition of growth at 10 µM [2]: 41%
- inhibition of growth at 10 µM [3]: 66%
- inhibition of growth at 10 µM [4]: 59%
- inhibition of growth at 10 µM [5]: 78%
- GI50 [6]: 4.12 µM
- GI50 [7]: 4.21 µM
- GI50 [8]: 3.55 µM
- GI50 [9]: 6 µM
- GI50 [10]: 7.09 µM
- GI50 [11]: 2.74 µM
- GI50 [12]: 4.3 µM
- GI50 [13]: 4.39 µM
- GI50 [14]: inactive
- GI50 [15]: 4.11 µM
- GI50 [16]: 43.3 µM
- GI50 ([17]; HCC 2998, 48 h): 17.1 µM
- GI50 [18]: 3.23 µM
- GI50 [19]: inactive
- GI50 [20]: 3.7 µM
- GI50 ([21]; SNB-19, 48 h): 7.08 µM
- GI50 [22]: 3.37 µM
- GI50 [23]: 4.77 µM
- GI50 [24]: 1.93 µM
- GI50 [25]: 3.29 µM
- GI50 ([26]; SK-MEL-28, 48 h): 4.57 µM
- GI50 [27]: 3.26 µM
- GI50 [28]: 5.64 µM
- GI50 [29]: 3.37 µM
- GI50 ([30]; OVCAR-5, 48 h): 3.12 µM
- GI50 [31]: 5.34 µM
- GI50 [32]: inactive
- GI50 [33]: 3.61 µM
- GI50 [34]: 8.31 µM
- GI50 [35]: 4.6 µM
- GI50 [36]: 18.6 µM
- GI50 [37]: 5.12 µM
- GI50 [38]: 4.33 µM
- Activity [39]: 59.04%
- Activity [40]: 7.51%
- Activity [41]: 33.45%
- GI50 ([42]; SW-620, 48 h): 5.65 µM

Compound: COc1ccc(/C=C\c2cc(OC)c(OC)c(OC)c2)cc1OCC(=O)Nc1nc2ccc(F)cc2s1
- inhibition of growth at 10 µM [1]: 44%
- inhibition of growth at 10 µM [2]: 50%
- inhibition of growth at 10 µM [3]: 54%
- inhibition of growth at 10 µM [4]: 56%
- inhibition of growth at 10 µM [5]: 64%
- GI50 [6]: 3.7 µM
- GI50 [7]: 3.07 µM
- GI50 [8]: 2.19 µM
- GI50 [9]: 5.99 µM
- GI50 [10]: 5.7 µM
- GI50 [11]: 5.73 µM
- GI50 [12]: 5.6 µM
- GI50 [13]: 4.26 µM
- GI50 [14]: inactive
- GI50 [15]: 4.36 µM
- GI50 [16]: 7.78 µM
- GI50 [17]: inactive
- GI50 [18]: 8.19 µM
- GI50 ([19]; HT-29, 48 h): 9.63 µM
- GI50 [20]: 4.29 µM
- GI50 [21]: inactive
- GI50 [22]: 4.33 µM
- GI50 [23]: 3.23 µM
- GI50 [24]: 0.33 µM
- GI50 [25]: 8.46 µM
- GI50 [26]: inactive
- GI50 [27]: 1.76 µM
- GI50 [28]: 4.17 µM
- GI50 [29]: 9.99 µM
- GI50 [30]: inactive
- GI50 [31]: 7.3 µM
- GI50 ([32]; 786-0, 48 h): 7.12 µM
- GI50 [33]: 6.25 µM
- GI50 [34]: 3.33 µM
- GI50 [35]: 2.78 µM
- GI50 [36]: 9.89 µM
- GI50 [37]: 6.74 µM
- GI50 [38]: inactive
- Activity [39]: 44.28%
- Activity [40]: 13.64%
- Activity [41]: 42.08%
- GI50 [42]: inactive
